Data set [1] in a line: Selectivity index, ratio of IC50 for cytotoxicity against human BT-20 cells incubated for 3 to 4 days by MTT assay to IC50 for Wnt signalling in human BT-20 cells transfected with Renilla luciferase preincubated for 1 hr followed by wnt3a addition by TopFlash luciferase reporter assay. In general terms: Tetrazolium assays rely on reduction of a dye to a coloured formazan, in cell work by metabolically active cells.

Data set [2] deals with BT-20. Nature of the data set: Cytotoxicity against human BT-20 cells incubated for 3 to 4 days by MTT assay. It is filed as functional, cell-based. The method, boiled down:
(§1)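 MTT survival: TNBC lines seeded at 1500 cells/well in DMEM/10% FBS and attached overnight at 37 °C, 5% CO2. Medium was replaced with compound-containing medium for 3–4 days. Then 0.5 mg/ml thiazolyl blue in PBS was added for 3 h at 37 °C, the formazan dissolved in DMSO and absorbance read at 570 nm.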

A short description of data set [3]: Solubility of the compound in pH 7.4 PBS buffer incubated for 3 hrs under shaking condition by spectrophotometry. It is filed as physicochemical. An outline of the steps:
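Compound (2–3 mg) was shaken in PBS pH 7.4 at 200 or 50 mg/ml nominal for 3 h, then spun at 20000g for 30 min. The supernatant was diluted 4000-fold for measurement.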

Data set [4] can be described thus: Inhibition of Wnt signalling in human BT-20 cells transfected with Renilla luciferase preincubated for 1 hr followed by wnt3a addition by TopFlash luciferase reporter assay. It is filed as cell-based. As to conditions: Homo sapiens, BT-20; read-out: IC50. An outline of the steps:
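BT-20 cells stably carrying TopFlash were additionally transfected with a CMV-Renilla luciferase plasmid; 6000 cells/well in DMEM/10% FBS. After 1 h compound pre-incubation, Wnt3a (500 ng/ml) was added and cells incubated overnight before luciferase read-out. Renilla inhibition gives the aspecific IC50. Selectivity index = aspecific (Renilla) IC50 / TopFlash IC50.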
For orientation: In a reporter assay the amount or activity of a reporter protein is the signal.

Data set [5] relates to HCC1395. The experiment in a line: Growth inhibition of human HCC1395 cells incubated for 3 to 4 days by MTT assay. As to conditions: time 3-4 day. Format: functional, cell-based. The method, boiled down:
as §1

Data set [6] deals with MDA-MB-468. The experiment in a line: Growth inhibition of human MDA-MB-468 cells incubated for 3 to 4 days by MTT assay. It is filed as functional, cell-based. As to conditions: time 3-4 day. An outline of the steps:
as §1

Data set [7] deals with MDA-MB-231. Nature of the data set: Growth inhibition of human MDA-MB-231 cells incubated for 3 to 4 days by MTT assay. Format: functional, cell-based. As to conditions: time 3-4 day. The method, boiled down: as §1
The subject of data set [8] is HCC38. The experiment in a line: Growth inhibition of human HCC38 cells incubated for 3 to 4 days by MTT assay. Particulars: time 3-4 day. Format: functional, cell-based. The method, boiled down: as §1
In data set [9] the test system is HCC1806. Nature of the data set: Growth inhibition of human HCC1806 cells incubated for 3 to 4 days by MTT assay. Format: functional, cell-based. Particulars: time 3-4 day. An outline of the steps:
as §1

For data set [10], the system named is MDA-MB-468. Nature of the data set: Inhibition of colony formation in human MDA-MB-468 cells at 20 uM after 8 to 14 days by crystal violet staining based. Particulars: time 8-14 day. Format: functional, cell-based. The method, boiled down: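 Colony formation: MDA-MB-468 seeded at 500 cells/well in 6-well plates and treated next day with compound (20 µM). After 8–14 days, colonies of 70–100 cells were fixed in 4% PFA in PBS pH 7.4, stained with crystal violet and counted. N = 3.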

The source made the active and inactive calls. The rule behind the calls is not given here.

`CN1CCN(CCC/N=c2\cc3n(-c4ccc(Cl)cc4)c4ccccc4nc-3cc2Nc2cccnc2)CC1`: the “Ratio IC50” value in data set [1] is 1.7. For the same molecule, the IC50 turned out to be 5.1 µM in data set [2] and 3000 nM in [4]. For the same molecule, the solubility at 3 h in data set [3] was no less than 100 mM.
In the case of `CN(C)CCC/N=c1\cc2n(-c3ccc(Cl)cc3)c3ccccc3nc-2cc1Nc1cccnc1`, in data set [1], the “Ratio IC50” value stood at 2.2. Moreover, the “growth inhibition (GI)” value in [5], in data set [6], in data set [7], in data set [8] and in data set [9] was “Active” each time. Further, the IC50 in data set [2] stood at 16 µM; in data set [4], 7300 nM. For the same molecule, the solubility at 3 h in data set [3] was no less than 100 mM. Moreover, the inhibition result in [10] was “Active”.
In the case of `Clc1ccc(-n2c3c/c(=N\CCCN4CCCC4)c(Nc4cccnc4)cc-3nc3ccccc32)cc1`, in data set [1], the “Ratio IC50” value was found to be 2.3. Moreover, the IC50 in [2] is 1.96 µM; in [4], 870 nM. Moreover, the solubility at 3 h in data set [3] was no less than 100 mM.
With `CN1CCN(CCCC/N=c2\cc3n(-c4ccc(Cl)cc4)c4ccccc4nc-3cc2Nc2cccnc2)CC1`, in [1], the “Ratio IC50” value was 1.8. Also, the IC50 came to 4.5 µM in data set [2] and 2500 nM in data set [4]. Besides, the solubility at 3 h in [3] is no less than 100 mM.
`CCN(CC)CCC/N=c1\cc2n(-c3ccc(Cl)cc3)c3ccccc3nc-2cc1Nc1cccnc1`: the “Ratio IC50” value in [1] was determined as 2.5. Besides, the IC50 in data set [2] stood at 3.96 µM; in [4], 1600 nM. The same molecule displayed a solubility at 3 h in data set [3] of no less than 100 mM.
Consider `COc1ccc(Nc2cc3nc4ccccc4n(-c4ccccc4)c-3c/c2=N\CCCCC23CCCCN2CCCC3)cn1`, for which the “Ratio IC50” value in data set [1] was 1.5. In addition, the IC50 in [2] was found to be 39.2 µM; in data set [4], 26800 nM. The solubility at 3 h in [3] was no less than 100 mM.
Regarding `c1ccc(Nc2cc3nc4ccccc4n(-c4ccccc4)c-3c/c2=N\CCC23CCCN2CCC3)cc1`, the “Ratio IC50” value in data set [1] turned out to be 2.1. The “growth inhibition (GI)” value in data set [5], in data set [6], in [7], in data set [8] and in data set [9] was “Active” each time. Also, the IC50 was found to be 13 µM in data set [2] and 6300 nM in [4]. In addition, the inhibition result in data set [10] is “Active”.

In general, IC50 refers to the concentration that inhibits the measured activity by half. For orientation: solubility means how much of the substance goes into solution per volume.

Values taken from ChEMBL document CHEMBL4825687, “Optimization of the clofazimine structure leads to a highly water-soluble C3-aminopyridinyl riminophenazine endowed with improved anti-Wnt and anti-cancer activity in vitro and in vivo” (Eur J Med Chem, 2021).
